Hits are enriched below; roughly 3.3% of the tested compounds scored in any of these assays.
m5-HT2A agonist – mouse Htr2a agonists via beta-arrestin recruitment, primary screen, cell-based, luminescence; activation, % at 7.6 µM; CHO-K1 mHTR2A beta-arrestin complementation; percent of 30 µM serotonin response; AID 624169, 2012; 5-hydroxytryptamine receptor 2A (Mus musculus), P35363; 360,000 compounds, 0.66% hits;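 active = activation above a run cutoff, the mean activation of all tested compounds plus 3 SD, cut at about 14% in these data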;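 also: 0% = plate median of compound wells and 100% = 30 µM serotonin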
NRP1-CendR mod – modulators of CendR peptide binding to NRP-1, primary screen, biochemical, fluorescence polarization, uHTS. Neuropilin-1 (Homo sapiens), O14786. FAM-RPARPAR peptide binding to NRP-1. inhibition, % at 25 µM. 360,000 compounds, 0.85% hits. AID 602438, 2012;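 active = inhibition or corrected inhibition above about 18%, plus a signal ratio from 0.5 to 1.5, limit read from the data, passing the limit was not always enough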
sPLA2-III inh – human group III sPLA2 inhibitors, primary screen, biochemical, QFRET, BODIPY PC-A2 liposome substrate. Group 3 secretory phospholipase A2 (Homo sapiens), Q9NZ20. QFRET BODIPY PC-A2 liposome hydrolysis, fluorescence. inhibition, % at 12.2 µM. 370,000 compounds, 0.56% hits. AID 743126, 2013;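 active = inhibition above mean plus 3 SD of compounds lying within the high and low control bounds, cut at about 19% in these data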;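 also: 0% = median of test compound wells and 100% = no enzyme DMSO wells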
Target sequence (Q9NZ20 whole entry, looked up): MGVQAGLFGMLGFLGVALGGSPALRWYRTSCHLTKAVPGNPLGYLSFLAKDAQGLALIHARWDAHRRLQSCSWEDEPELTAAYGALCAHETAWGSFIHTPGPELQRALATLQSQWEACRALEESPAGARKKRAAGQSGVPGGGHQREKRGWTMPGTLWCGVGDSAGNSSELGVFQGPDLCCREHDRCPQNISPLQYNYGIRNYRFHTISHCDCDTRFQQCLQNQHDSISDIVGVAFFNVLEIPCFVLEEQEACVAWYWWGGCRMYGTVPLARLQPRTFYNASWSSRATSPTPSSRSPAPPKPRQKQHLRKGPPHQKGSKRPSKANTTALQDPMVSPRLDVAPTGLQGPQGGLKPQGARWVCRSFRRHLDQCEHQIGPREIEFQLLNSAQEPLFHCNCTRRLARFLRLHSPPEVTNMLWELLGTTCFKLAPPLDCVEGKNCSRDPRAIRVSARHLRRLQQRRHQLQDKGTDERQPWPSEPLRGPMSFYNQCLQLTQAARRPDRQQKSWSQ
Arrestin-AP2 inh – inhibitors of beta-arrestin/AP2 binding, primary screen, biochemical, GPCR trafficking, flow cytometry | inhibition, % at 10 µM | FITC-arrestin peptide / GST-AP2 beads; AP2 beta2 appendage carries R879A mutation | 340,000 compounds, 0.31% hits;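 active = inhibition above a set limit, near 3 SD of compounds lacking own fluorescence, cut at about 54% in these data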;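 also: plate controls were DMSO wells for no effect and 5 µM unlabelled arrestin peptide for full effect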
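Material – AP2 appendage R879A on GSH beads · Buffer or medium – PBS with 0.05% Tween 20 and 0.1% BSA · Probe or stimulus – fluorescein-tagged arrestin peptide at 50 nM final · Incubation – compound with beads 12 min RT, then probe 1 h RT · Detection – high-throughput flow cytometry of beads, ex 488, em 535 nm · Evaluation – percent response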
Hep lipid drop – inhibitors of hepatocyte lipid droplet formation, primary screen, imaging, high-throughput imaging, BODIPY stain; AML12 mouse hepatocytes, oleate lipid droplets; inhibition, % at 6.5 µM; 240,000 compounds, 0.4% hits; AID 1656, 2009;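 active = lipid droplet intensity inhibited by at least 50%, with more than 500 cells counted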
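Technique: fluorescence imaging, 20x objective, two fields per well / Assay system: AML12 hepatocytes (mouse) / Measure: % inhibition of lipid droplet signal / Doses: 6.5 µM single-point dosing / Incubation: overnight exposure / Reagent: 100 µM oleic acid challenge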
PfM18AAP inh – PfM18AAP inhibitors, malaria aminopeptidase, primary screen, biochemical, QFRET, recombinant enzyme. M18 aspartyl aminopeptidase (Plasmodium falciparum 3D7). inhibition, % at 7.35 µM. 290,000 compounds, 1.2% hits. H-Glu-NHMec fluorogenic cleavage;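 active = inhibition above the campaign mean inhibition over all tested compounds plus 3 SD, cut at about 28% in these data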;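 also: 0% = plate median of test compound wells and 100% = 2 mM ZnCl2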
sPLA2 confirm – human group III sPLA2 inhibitors, confirmation, biochemical, QFRET, triplicate. shares compounds with sPLA2-III inh. AID 743280, 2014. 2,000 compounds, 34% hits. inhibition, % at 12.2 µM. recombinant hGIII-sPLA2, BODIPY PC-A2 QFRET fluorescence;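 active = mean inhibition across triplicates above the hit cutoff set in the earlier primary screen, cut at about 19% in these data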;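 also: 0% = enzyme with DMSO and 100% = DMSO wells lacking enzyme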
BODIPY interf – 535nm fluorescence optical interference, confirmation, artefact control for HGIII-sPLA2 inhibitor project, biochemical, QFRET | 2,000 compounds, 8.5% hits | inhibition, % at 12.2 µM | BODIPY FL product fluorescence interference | shares compounds with sPLA2-III inh;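 active = average inhibition above the solvent-only control mean plus 3 SD, cut at about 6% in these data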;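 also: 0% = DMSO with substrate plus product and 100% = DMSO with substrate alone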
BODIPY interf DR – 535nm fluorescence optical interference, dose response, artefact control for HGIII-sPLA2 inhibitor project, biochemical, QFRET; shares compounds with sPLA2-III inh; BODIPY FL product fluorescence interference, cell-free; 240 tested, under 10 active; IC50, µM; AID 743455, 2014;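 active = IC50 at or below 10 µM; inactive = IC50 above 10 µM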
An asterisk follows results filed as active; . = no result shown.

SMILES | m5-HT2A agonist | NRP1-CendR mod | sPLA2-III inh | Arrestin-AP2 inh | Hep lipid drop | PfM18AAP inh | sPLA2 confirm | BODIPY interf | others
COC(=O)[C@]12C[C@H](CC(=O)NCc3ccc(C)o3)C(=O)N(Cc3ccc4c(c3)OCO4)C1=C[C@H](COCc1ccccc1)O[C@@H]2C | . | . | -15.7 | . | . | . | . | .
Cc1ccsc1CN(C)C(=O)c1cc(S(=O)(=O)N2CCOCC2)ccc1N1CCCC1 | -7.7 | 9.7 | 9.6 | -8.3 | . | . | . | .
CCCCOc1ccc(S(=O)(=O)NC(=O)C2(C)CCN2C(=O)Cc2cccs2)cc1 (configuration not stated) | 4.7 | 12.3 | 87.4* | . | . | . | -10.5 | -6.1
CCCNS(=O)(=O)c1ccc(CCC(=O)N2CCN(CC)CC2)cc1 | 1.9 | -1.0 | 20.9* | 15.5 | 10.6 | 2.3 | -2.3 | -6.8
Cc1ccc(S(=O)(=O)N2CC3(COC(C)(C)OC3)C[C@H]2CON2C(C)(C)CCCC2(C)C)cc1 | . | . | -2.0 | . | . | . | . | .
O=C(Nc1nnc(SCC(=O)N2CCCc3ccccc32)s1)c1ccc2ccccc2c1 | 4.8 | -4.6 | 20.0* | -5.4 | -0.6 | -4.5 | -49.0 | -9.3
Cc1c(-c2csc(N)n2)c2ccccc2n1C | -7.1 | 11.7 | 20.2* | 5.5 | -19.7 | 8.5 | 12.2 | 4.1
O=C(CSc1nnc(NCc2ccccc2)s1)N1CCOCC1 | 5.2 | 1.0 | 27.1* | 17.2 | -18.0 | -0.9 | -1.9 | -4.9
O=C(NC(=S)Nc1ccc(S(=O)(=O)N2CCCCC2)cc1)c1cccs1 | -0.3 | 13.5 | 19.2* | 10.5 | -0.1 | 1.7 | 19.3* | -3.8
COCCn1c(SCC(=O)Nc2cc(C)nn2-c2ccccc2)nnc1-c1ccncc1 | -1.5 | 3.3 | 20.4* | -7.5 | 13.6 | 4.2 | 3.7 | -7.2
Cc1cccc2sc(NNC(=O)c3cc(-c4cccs4)nc4ccccc34)nc12 | 9.3 | -2.5 | 49.5* | 6.4 | -30.2 | 31.4* | 49.1* | 8.8*
O=C(CNC(=S)N(Cc1ccccc1)Cc1cccnc1)NC1CCCC1 | 5.5 | 1.5 | 22.8* | -18.2 | 4.3 | -6.3 | 3.9 | -15.9
O=C(c1cc(O)c(O)c([N+](=O)[O-])c1)c1ccccc1F | 3.7 | -48.4 | 28.6* | 0.5 | . | . | 15.1 | 2.9
COC(=O)C1=C(C(=O)OC)[C@@]2([C@H](Cc3ccc(C)cc3)Nc3ccccc3)C=C[C@@H]1O2 | . | . | -0.7 | . | . | . | . | .
COc1cccc(C(C)(O)c2nc(-c3cccc4cccnc34)cs2)c1 (configuration not stated) | 1.1 | 4.0 | -25.9 | . | . | . | . | .
CCN(CC(=O)NC(C)(C)C)C(=O)CCl | 6.8 | 2.5 | 19.8* | -11.3 | -5.9 | -1.9 | 1.6 | -1.5
CCOc1ccccc1Nc1cc2n(c(=O)n1)CCc1cc(OC)c(OC)cc1-2 | -5.6 | -1.5 | 82.0* | 18.7 | -4.2 | 9.1 | 4.9 | -15.9
CC(C)C[C@@H]1COc2cc(N3CCCC3)ccc2S(=O)(=O)N1 | . | . | 20.6* | . | . | . | 16.6 | -5.8
COC(=O)C(CN)CN1C(=O)c2ccccc2C1=O (configuration not stated) | . | . | 3.2 | . | . | . | . | .
C=CCNC(=S)NNc1nc2c(c(=O)[nH]1)C1(CCCCC1)Cc1ccccc1-2 | 8.3 | -5.5 | 25.3* | 3.7 | 7.9 | 4.6 | 29.3* | 2.1 | BODIPY interf DR=>122
CCN(CC)c1ccc(C(NC(=O)C(C)C)c2ccc3cccnc3c2O)cc1 (configuration not stated) | -6.4 | 10.1 | 36.1* | . | . | . | 22.6* | -2.0
Cc1ccnc(N2CCC(C(=O)Nc3ccc4c(c3)OCO4)CC2)n1 | -0.7 | -14.5 | 7.2 | -3.0 | 9.4 | -4.0 | . | .
COc1ccc(C(=O)Oc2ccc[nH]c2=O)cc1 | -1.9 | -18.2 | 2.2 | 14.6 | 0.7 | -6.5 | . | .
CC(=O)Nc1cccc(NC(C)=C(C#N)C#N)c1 | -1.2 | 12.4 | 2.3 | 1.5 | 0.8 | 2.8 | . | .
COc1cc2c(cc1OC)C(=O)C(c1ccc3c(c1)OCO3)CC2 (configuration not stated) | -1.0 | 2.9 | -2.4 | . | . | . | . | .
SMILES | m5-HT2A agonist | NRP1-CendR mod | sPLA2-III inh | Arrestin-AP2 inh | Hep lipid drop | PfM18AAP inh | sPLA2 confirm | BODIPY interf | others
O=C(Nc1ccc(Cl)cc1C(=O)N1CCOCC1)c1ccco1 | 2.5 | 2.2 | 19.9* | 29.2 | 23.7 | 3.3 | 2.0 | -4.3
Cc1ccc(CNC(=O)c2ccc(N3CCC4(CC3)CC(c3cccc(Br)c3)=NO4)c(N)c2)cc1 | -0.4 | 1.1 | -2.5 | 19.7 | . | . | . | .
CC1CN(Cc2ccccc2)c2ccccc2NC1=S (configuration not stated) | -1.3 | -5.3 | 21.0* | 10.0 | 3.7 | 1.1 | 22.5* | 0.2
C[C@@H]1CCN(C2CC2)S(=O)(=O)c2ccc(N3CC[C@@H](O)C3)cc2O1 | . | . | 4.3 | . | . | . | . | .
COc1cccc(Nc2nc(C(N)c3ccccc3)cs2)n1 (configuration not stated) | 2.8 | -4.3 | 23.6* | . | . | . | 5.8 | -8.9
COc1ccc(NS(=O)(=O)c2cccc(C(=O)NCC(c3ccco3)N(C)C)c2)cc1 (configuration not stated) | -12.5 | 2.9 | 1.5 | 21.9 | . | . | . | .
CC1(C(=O)NS(=O)(=O)c2ccc(Br)cc2)CCN1C(=O)C1(c2ccccc2)CC1 (configuration not stated) | 4.3 | -6.0 | 7.5 | . | . | . | . | .
Oc1cccc2ccc(/C=C/c3ccccc3Br)nc12 | -15.9 | -14.5 | 26.1* | 2.1 | -4.5 | 1.7 | 5.7 | -0.8
Cc1ccc(/C=N/NC(=O)CSc2nc3ccccc3c(=O)n2-c2ccccc2)s1 | 1.1 | -9.7 | 19.3* | 31.7 | -2.6 | -1.9 | 2.6 | 1.9
COc1ccc(NC(=O)NC(=O)c2ccccc2)cc1 | 3.9 | -3.1 | -2.5 | 1.5 | -2.9 | -3.4 | . | .
CC(C)(C)c1ccc(C(=O)Nn2cnnc2)cc1 | 3.9 | -3.3 | 1.1 | -1.2 | 12.5 | 13.0 | . | .
